Measured values from the EternaBench riboswitch data.

Tested on: MS2 coat protein
Test: apparent Kd, MS2 coat protein; higher = weaker binding; RNA-MaP array; FMN 200 µM where present
In short: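 Each design was made on Illumina sequencing-chip clusters by stalled E. coli RNA polymerase and titrated with SNAP-549-labelled MS2 coat protein from 0.7 or 1.5 nM, doubling to 3 µM, in the absence and then the presence of constant ligand. The buffer was 100 mM Tris-HCl pH 7.5, 80 mM KCl, 4 mM MgCl2, BSA, DTT, yeast tRNA and Tween-20. The apparent Kd is the median of filtered per-cluster fits of binding curves, with green signal normalised to red-channel RNA signal and control-cluster median Fmax.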

[1] = designed as: OFF switch for flavin mononucleotide, no ligand
[2] = ligand present: flavin mononucleotide, designed as: OFF switch for flavin mononucleotide
[3] = designed as: ON switch for flavin mononucleotide, no ligand
[4] = ligand present: flavin mononucleotide, designed as: ON switch for flavin mononucleotide

Sequence | apparent Kd [1] | apparent Kd [2] | apparent Kd [3] | apparent Kd [4]
GGAUCGAAUGUGAGGAUAUGCUGGUCCUUGGAUCAGCAGAAGGCACAUGAGGAUCACCCAUGUGACCUAGAUCC | 32.7 nM | 430 nM | – | –
UCCGGACAUGAGGAUCACCCAUGUCAGGAUAUACCCGAGGCAGCGAACUCGCUAGCCAGUAGAAGGGACAUGGU | 19.8 nM | 20.8 nM | – | –
GCCAUCUCAUGAGGAUAUGCUCCCGUUUCGGGAGCAGAAGGCAUGUCAUAAGACAUGAGGAUCACCCAUGUAGUUAAGAUGGCA | – | – | 286 nM | 11.8 nM
AUAAUGCGAGGAUAUACAUGAGGAUCACCCAUGUAAUUCAAUCGGAGAGCCACAUUUCGUAGAAGGUGCAUUAA | 15.7 nM | 21.4 nM | – | –
AACGCAUGUGGAGGAUAUGCAGUUAACAUAAGCGCAGAAGGCCACAUGAGGAUCACCCAUGUCCGGCAUUAGCCGAUGUUGAUC | 509 nM | 114 nM | – | –
CGCUGUCACGCAGGAUAUGCAUUGGAUUACAAUGCAGAAGGGCGAUUACAUGAGGAUCACCCAUGUGUCGACAGUGAAGAAGAG | – | – | – | 43 nM
AACAUGAGGAUCACCCAUGUCCCACCAGAAGGCUGGCGGUGGUGGUAAAGGCCACGACAAAUAACAGAGGAUAUGGUGAAUGCA | – | – | 84.6 nM | 18.8 nM
AAUAACAGAGGAUAUACUAUUUUAUGUGUUUGUUGUUUUAAACAUGAGGAUCACCCAUGUAGAAGGCUGAUUAA | 32.7 nM | 38.8 nM | – | –
GUAGCAUACCGAGGAUAUUCAGGGCGUGGAUAUACAUGAGGAUCACCCAUGUGGCGGAAGCCUAGGGAGAAGGCGGGCUGCUAC | – | – | 21.6 nM | 16.3 nM
AACGAGCAGUAGAAGGCGUGUCUACGGACAUGAGGAUCACCCAUGUUGUGACUCCGAAAGGAGCGCGAGGAUAUACUGCUCAAA | – | – | 10.3 nM | 6.57 nM
CUCGGCGCACAGAAGGAUCGGUACAUGAGGAUCACCCAUGUAAGCAAAGAUAGGAUAUGUGGAGCUUACAGGGAAAUUGAACAA | – | – | 74.6 nM | 10.8 nM
GCAUCCAAUGUGAGGAUAUACCUCUGGAUACAUAGGUAGAAGGCACAUGAGGAUCACCCAUGUCCUAAGGAUGC | 130 nM | 149 nM | – | –
CCCGUGUGAGGAUAUCGUUCGCUUGGCGUUUGUCGGGUGGGCGAGAAGGUACAUGAGGAUCACCCAUGUGCGGG | 172 nM | 422 nM | – | –
AUAAAACAUGAGGAUCACCCAUGUCAACAAAGUCGAGGAUAUGGGCAAAUAAAAUAAGAACCAGAAGGCGAAUAUU | – | – | 223 nM | 48 nM
GCUCACCGUCAGAAGGUACUUAAAAGUUGUGAGUAAGGAUAUGACAUGAGGAUCACCCAUGUAAACGUGGACUUUCACAUACAU | 13.5 nM | 59.1 nM | – | –
UUGGACGUCGUAGGAUAUGUAGGAUAUUACUACAUGAGGAUCACCCAUGUUGACAUGGAAGAAGGACAGAAGGACGAUGUCCAU | – | – | 638 nM | 6.52 nM
UAAUAAUAGCAAGGAUAUAGUUAUUAUAAUAUACUAGAAGGUGCACAUGAGGAUCACCCAUGUUUUAUAAUUUGUAAUUUAAAU | 29 nM | 22.4 nM | – | –
GGAGCCCAGUCAGGAUAUGUAACGCUAAGGCUGUUACAUGAGGAUCACCCAUGUUUCACCGUGAAACAGAAGGGACAAUUGGCG | – | – | 500 nM | 147 nM
AGGAGACAUGAGGAUCACCCAUGUGCACGUGGAGGAGGAUAUGCUAGUAGAAGAUAGAAAGCAGAAGGCCUAAGAA | – | – | 69.2 nM | 80.5 nM
GCUGACGAUGUAGGAUAUCUCGACGAUAAGUCGAGAGAAGGACAUGAGGAUCACCCAUGUACUCCAACGUCAGCGAGGAAACUC | 18.2 nM | 18.5 nM | – | –
UCACGGGACUGAGGAUAUACAUUUAUUAUUUUUGUAGAAGGCAGAAUGUUAGUUUUUUCACUAUACAUGAGGAUCACCCAUGUU | 27.1 nM | 19.9 nM | – | –
CUGUUACAUGAGGAUCACCCAUGUCAGGAUAUUUCUAUAGCGUCCUGCCGACGCAUAGAAAGAAGGGAUGGUGA | 48.6 nM | 83.8 nM | – | –
UUCAUGUGAGGAUAUGCGGCAUCAGGUGGGCCUGUCGCUGAGCAGAAGGCACAUGAGGAUCACCCAUGUGCUCC | 16.4 nM | 41.6 nM | – | –
